Data as given in ChEMBL document CHEMBL1130207, “Structure-activity relationships for acridine-substituted analogues of the mixed topoisomerase I/II inhibitor N-[2-(dimethylamino)ethyl]acridine-4-carboxamide” (J Med Chem, 1997).

Legend:
[1] = system: Jurkat; test: Inhibitory concentration required to reduce human Jurkat leukemia (JLC sensitive, wild type) cell number to 50% of control cultures; type: functional, cell-based
[2] = system: LLTC cell line; test: Inhibitory concentration required to reduce Lewis lung carcinoma cell number to 50% of control cultures; type: functional, cell-based; details: Mus musculus
How it was run: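 Lewis lung carcinoma cells seeded at 10³ per well and exposed to drug for 4 days. Growth read by sulforhodamine assay; IC50 is the drug concentration (nM) that cuts cell number to 50% of control cultures. Value is the mean of at least two independent determinations done in duplicate; coefficient of variation 7.9–8.5%.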

[3] = system: P388; test: Inhibitory concentration required to reduce murine p388 leukemia cell number to 50% of control cultures; type: functional, cell-based; details: Mus musculus
[4] = system: Jurkat; test: Ratio of IC50 of mutant Jurkat leukemia (JLD) to the IC50 of Jurkat leukemia (JLC sensitive, wild type); type: functional, Homo sapiens
How it was run: (§1)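 Jurkat lines were each plated at 3.75 × 10³ per well and grown 4 days with drug: parental JL_C, amsacrine-resistant JL_A and doxorubicin-resistant JL_D. Growth was read by sulforhodamine assay. IC50 is the concentration giving 50% of control cell number. Ratio is IC50 in JL_A or JL_D divided by IC50 in JL_C.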

[5] = system: Jurkat; test: Ratio of IC50 of Jurkat leukemia amsacrine (JLA) to the IC50 of Jurkat leukemia (JLC sensitive, wild type); type: functional, Homo sapiens; how it was run: as §1

IC50 [1] | IC50 [2] | IC50 [3] | SMILES | Ratio [4] | Ratio [5]
137 nM | 20 nM | 18 nM | CCc1cccc2cc3cccc(C(=O)NCCN(C)C)c3nc12 | 4.4 | 4.1
424 nM | 158 nM | 55 nM | CN(C)CCNC(=O)c1cccc2cc3cc(F)ccc3nc12 | 2.1 | 1.8
27 nM | 5.3 nM | 8 nM | CN(C)CCNC(=O)c1cccc2c(N)c3ccccc3nc12 | 6.1 | 4.6
580 nM | 189 nM | 98 nM | CN(C)CCNC(=O)c1cccc2cc3ccccc3nc12 | 2.3 | 1.9
580 nM | 281 nM | 160 nM | COc1ccc2cc3cccc(C(=O)NCCN(C)C)c3nc2c1 | 1.1 | 1.1
1350 nM | 735 nM | 330 nM | Cc1ccc2nc3c(C(=O)NCCN(C)C)cccc3cc2c1 | 1.1 | 1
240 nM | 168 nM | 94 nM | CN(C)CCNC(=O)c1cccc2cc3cc(-c4ccccc4)ccc3nc12 | 6.5 | 3
397 nM | 156 nM | 125 nM | CN(C)CCNC(=O)c1cccc2cc3ccc(Cl)cc3nc12 | 1.3 | 1.1
1060 nM | 372 nM | 250 nM | Cc1cccc2nc3c(C(=O)NCCN(C)C)cccc3cc12 | 1.05 | 0.95
9.6 nM | 22 nM | 15 nM | COc1cccc2c1C(=O)c1c(O)c3c(c(O)c1C2=O)C[C@@](O)(C(=O)CO)C[C@@H]3O[C@H]1C[C@H](N)[C@H](O)[C@H](C)O1 [DOXORUBICIN] | 12.7 | 4.39
1590 nM | 810 nM | 580 nM | COc1ccc2nc3c(C(=O)NCCN(C)C)cccc3cc2c1 | 1.1 | 1
753 nM | 469 nM | 250 nM | CN(C)CCNC(=O)c1cccc2cc3cc(Cl)ccc3nc12 | 1 | 0.8
212 nM | 272 nM | 260 nM | CN(C)CCNC(=O)c1cccc2cc3ccc(N(C)C)cc3nc12 | 0.85 | 0.6
 | 36 nM | 6.5 nM | CN(C)CCNC(=O)c1cccc2cc3cccc(Cl)c3nc12 |  | 4.2
26 nM | 6.2 nM | 3.8 nM | CN(C)CCNC(=O)c1cccc2cc3cccc(Br)c3nc12 | 4.9 | 3.8
436 nM | 161 nM | 150 nM | Cc1c2ccccc2nc2c(C(=O)NCCN(C)C)cccc12 | 1 | 0.85
6390 nM | 5950 nM | 8600 nM | CN(C)CCNC(=O)c1cccc2cc3cc(C(F)(F)F)ccc3nc12 | 1 | 0.8
2700 nM | 1200 nM | 4100 nM | CN(C)CCNC(=O)c1cccc2c(-c3ccccc3)c3ccccc3nc12 | 1.1 | 0.8
2480 nM | 1680 nM | 1100 nM | CN(C)CCNC(=O)c1cccc2cc3cc(N(C)C)ccc3nc12 | 1.8 | 1.8
111 nM | 36 nM | 26 nM | COc1cccc2cc3cccc(C(=O)NCCN(C)C)c3nc12 | 5.6 | 4.9

IC50 [1] | IC50 [2] | IC50 [3] | SMILES | Ratio [4] | Ratio [5]
1120 nM | 2830 nM | 890 nM | CN(C)CCNC(=O)c1ccc2nc3c(C(=O)NCCN(C)C)cccc3cc2c1 | 1 | 0.6
756 nM | 447 nM | 87 nM | CN(C)CCNC(=O)c1cccc2cc3cc(Br)ccc3nc12 | 1 | 0.8
919 nM | 258 nM | 120 nM | CN(C)CCNC(=O)c1cccc2cc3c(Cl)cccc3nc12 | 1.3 | 1.25
455 nM | 122 nM | 49 nM | CN(C)CCNC(=O)c1cccc2cc3ccc(F)cc3nc12 | 1.9 | 1.5
508 nM | 469 nM | 170 nM | CN(C)CCNC(=O)c1cccc2cc3cc(O)ccc3nc12 | 3 | 2.5
1840 nM | 346 nM | 240 nM | CCc1ccc2nc3c(C(=O)NCCN(C)C)cccc3cc2c1 | 1.85 | 1.55
625 nM | 176 nM | 96 nM | Cc1ccc2cc3cccc(C(=O)NCCN(C)C)c3nc2c1 | 1.5 | 1.3
1350 nM | 1750 nM | 1130 nM | CN(C)CCNC(=O)c1cccc2cc3ccc(C(F)(F)F)cc3nc12 | 1 | 0.9
2500 nM | 832 nM | 650 nM | CC(C)c1cccc2cc3cccc(C(=O)NCCN(C)C)c3nc12 | 1 | 1
5710 nM | 4130 nM | 1200 nM | CN(C)CCNC(=O)c1cccc2cc3cccc(N(C)C)c3nc12 | 0.9 | 0.85
446 nM | 230 nM | 160 nM | CN(C)CCNC(=O)c1cccc2cc3ccc(Br)cc3nc12 | 1.1 | 0.9
103 nM | 21 nM | 14 nM | CN(C)CCNC(=O)c1cccc2cc3cccc(F)c3nc12 | 5.6 | 4.5
7000 nM | 5820 nM | 3700 nM | CC(C)c1ccc2nc3c(C(=O)NCCN(C)C)cccc3cc2c1 | 1.2 | 0.9
1420 nM | 452 nM | 340 nM | CN(C)CCNC(=O)c1cccc2cc3cccnc3nc12 | 1.2 | 1.1
37 nM | 12 nM | 20 nM | COc1cc(NS(C)(=O)=O)ccc1Nc1c2ccccc2nc2ccccc12 [AMSACRINE] | 73.7 | 84.9
46 nM | 5.6 nM | 6.4 nM | Cc1cccc2cc3cccc(C(=O)NCCN(C)C)c3nc12 | 4.8 | 4.6
1660 nM | 706 nM | 250 nM | CN(C)CCNC(=O)c1cccc2cc3cccc(-c4ccccc4)c3nc12 | 1.4 | 1.55
4390 nM | 4590 nM | 6300 nM | CN(C)CCNC(=O)c1cccc2cc3cc(C(C)(C)C)ccc3nc12 | 1.2 | 1.1
75 nM | 17 nM | 18 nM | CN(C)CCNC(=O)c1cccc2cc3cccc(C(F)(F)F)c3nc12 | 5 | 4.4
